For 3 molecules, Activity, activity and fold change (FC) results are on record in ChEMBL document CHEMBL4304816, “A Novel Biphenyl-based Chemotype of Retinoid X Receptor Ligands Enables Subtype and Heterodimer Preferences” (ACS Med Chem Lett, 2019).

Common to all, as to format: cell-based
In test [1] the target is T1, Peroxisome proliferator-activated receptor gamma (Homo sapiens) (UniProt P37231).
T1 sequence (whole entry): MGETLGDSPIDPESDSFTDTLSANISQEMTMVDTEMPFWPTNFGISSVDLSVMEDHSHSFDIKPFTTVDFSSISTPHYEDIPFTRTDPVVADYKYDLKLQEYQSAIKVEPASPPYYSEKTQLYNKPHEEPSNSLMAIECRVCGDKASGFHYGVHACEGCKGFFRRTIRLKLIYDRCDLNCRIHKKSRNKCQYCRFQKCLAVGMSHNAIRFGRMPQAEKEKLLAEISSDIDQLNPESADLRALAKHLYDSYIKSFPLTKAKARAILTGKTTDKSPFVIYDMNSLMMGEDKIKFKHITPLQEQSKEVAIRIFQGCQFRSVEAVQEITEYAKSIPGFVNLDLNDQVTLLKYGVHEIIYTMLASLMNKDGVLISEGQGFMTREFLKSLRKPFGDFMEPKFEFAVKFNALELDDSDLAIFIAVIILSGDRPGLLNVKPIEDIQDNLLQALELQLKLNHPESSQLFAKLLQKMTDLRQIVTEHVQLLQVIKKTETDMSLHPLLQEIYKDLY
The experiment in a line: Agonist activity at Gal4-LBD fused PPARgamma (unknown origin) expressed in HEK293T cells at 20 uM after 14 to 16 hrs by dual-Glo luciferase assay. In a few lines: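 Gal4-hybrid reporter gene selectivity panel of related nuclear receptors (PPARα/β/γ, RARα/β/γ) in HEK293T cells. Activity is read as mean fold activation versus 0.1% DMSO vehicle, n ≥ 2.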

For test [2], the species on record is Homo sapiens. The experiment in a line: Agonist activity at full-length human PPARgamma/RXR expressed in HEK293T cells at 20 uM after 14 to 16 hrs by dual-glo luciferase reporter gene assay relative to untreated control. Put shortly:
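RXR:PPARγ heterodimer reporter assay in HEK293T cells with test compound alone. Mean relative activation is taken versus 0.1% DMSO, from three independent experiments each run in duplicate.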
In general terms: In a reporter assay the amount or activity of a reporter protein is the signal.

Test [3] in a line: Agonist activity at full-length human RXR/LXR expressed in HEK293T cells at 20 uM after 14 to 16 hrs in presence of 1 uM T0901317 by dual-glo luciferase reporter gene assay relative to T0901317. The note with it: HEK-293T, read-out: Activity. In a few lines: (§1)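 Synergy format: the test compound was co-applied with the partner-receptor reference agonist at 1 μM, either T0901317 (RXR:LXR) or rosiglitazone (RXR:PPARγ). Relative synergistic activation was derived from three independent experiments, each in duplicate; mean reported.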

Test [4] is filed under the species Homo sapiens. The experiment in a line: Agonist activity at full-length human PPARgamma/RXR expressed in HEK293T cells at 20 uM after 14 to 16 hrs in presence of 1 uM rosiglitazone by dual-glo luciferase reporter gene assay relative to rosiglitazone. Put shortly:
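RXR:PPARγ heterodimer reporter assay run with reference PPARγ agonist rosiglitazone (1 μM) co-applied. Read-out is mean relative synergistic activation, from three independent experiments each run in duplicate.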

Test [5] in a line: Agonist activity at full-length human RXR/LXR expressed in HEK293T cells at 10 uM after 14 to 16 hrs by dual-glo luciferase reporter gene assay relative to untreated control. Particulars: HEK-293T, read-out: Activity. Put shortly:
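RXR:LXR or RXR:PPARγ heterodimer reporter assay with test compound alone. Activation expressed relative to 0.1% DMSO vehicle. Three independent experiments, each in duplicate; mean reported.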

Test [6] can be described thus: Agonist activity at full-length human RXR/LXR expressed in HEK293T cells at 10 uM after 14 to 16 hrs in presence of 1 uM T0901317 by dual-glo luciferase reporter gene assay relative to T0901317. Particulars: HEK-293T, read-out: Activity. In a few lines:
as §1

Test [7] concerns the target T2, Retinoic acid receptor RXR-beta (Homo sapiens) (UniProt P28702).
T2 sequence (whole entry): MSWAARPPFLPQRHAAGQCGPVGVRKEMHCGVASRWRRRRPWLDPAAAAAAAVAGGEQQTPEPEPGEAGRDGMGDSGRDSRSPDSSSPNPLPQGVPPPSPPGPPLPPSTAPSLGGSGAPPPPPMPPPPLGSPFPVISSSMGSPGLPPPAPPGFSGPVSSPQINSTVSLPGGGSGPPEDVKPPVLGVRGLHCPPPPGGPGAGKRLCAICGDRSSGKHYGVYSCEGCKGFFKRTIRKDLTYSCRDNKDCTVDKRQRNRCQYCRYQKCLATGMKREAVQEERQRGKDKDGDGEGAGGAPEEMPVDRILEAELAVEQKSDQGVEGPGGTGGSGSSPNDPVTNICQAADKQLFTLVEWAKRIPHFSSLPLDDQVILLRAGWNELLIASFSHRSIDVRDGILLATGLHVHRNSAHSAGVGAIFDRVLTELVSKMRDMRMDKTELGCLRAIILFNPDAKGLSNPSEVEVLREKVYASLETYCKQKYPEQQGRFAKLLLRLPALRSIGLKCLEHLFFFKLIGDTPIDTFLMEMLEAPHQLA
The experiment in a line: Agonist activity at Gal4-LBD fused RXRbeta (unknown origin) expressed in HEK293T cells assessed as fold activation at 10 uM after 14 to 16 hrs by dual-Glo luciferase assay relative to untreated control. Put shortly:
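Gal4-hybrid RXRα/β/γ reporter gene assays in HEK293T cells. Fold activation is the maximal fold activation versus 0.1% DMSO.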

The target of test [8] is T3, Retinoic acid receptor RXR-alpha (Homo sapiens) (UniProt P19793).
T3 sequence (whole entry): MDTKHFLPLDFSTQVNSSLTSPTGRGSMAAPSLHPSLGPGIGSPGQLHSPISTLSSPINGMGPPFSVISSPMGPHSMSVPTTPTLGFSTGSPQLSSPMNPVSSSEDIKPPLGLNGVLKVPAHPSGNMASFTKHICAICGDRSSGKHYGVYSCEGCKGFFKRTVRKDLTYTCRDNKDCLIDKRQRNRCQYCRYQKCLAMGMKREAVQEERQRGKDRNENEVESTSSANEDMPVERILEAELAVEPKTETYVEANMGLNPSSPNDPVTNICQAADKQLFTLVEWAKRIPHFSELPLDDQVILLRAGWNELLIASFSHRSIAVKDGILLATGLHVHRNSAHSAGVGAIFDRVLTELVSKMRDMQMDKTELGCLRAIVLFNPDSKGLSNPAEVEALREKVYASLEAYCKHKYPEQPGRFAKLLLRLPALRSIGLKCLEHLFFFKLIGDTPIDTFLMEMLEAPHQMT
The experiment in a line: Agonist activity at Gal4-LBD fused RXRalpha (unknown origin) expressed in HEK293T cells at 10 uM after 14 to 16 hrs by dual-Glo luciferase assay.

Active and inactive are the calls of the source. The calls are words filed in the database; no cut-off is given here.

With `Cc1cc(-c2ccc(C(=O)O)cc2)cc(C(C)(C)C)c1`, the Activity result in test [1] is “Active”. In addition, the figures for the Activity in test [2] and in test [4] were 91% and 46%, respectively. Moreover, the activity at 20 µM in test [3] came out at 70%.

Regarding `Cc1cc(-c2cc(C(F)(F)F)cc(C(F)(F)F)c2)ccc1CC(=O)O`, the activity at 10 µM in test [5] is 63%; in test [6], 64%.

Regarding `Cc1cc(-c2cc(C(C)(C)C)cc(C(C)(C)C)c2)ccc1C(=O)O`, in test [7], the fold change (FC) was 31. The Activity entry in test [8] was “inactive”.
